High-throughput results: PubChem, several laboratories
EP2 modulator = EP2 receptor modulators, cAMP readout, primary screen, cell-based, HTRF cAMP, PGE2 stimulation. Prostaglandin E2 receptor EP2 subtype (Homo sapiens), P43116. EP2-expressing cells, cAMP HTRF FRET, PGE2 co-stimulation. induction, % at 25 µM. 260,000 compounds, 0.83% hits;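 active = compounds whose cAMP rise, as percent of the full-agonist control response, exceeds 60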;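 note: rat C6 glioma line stably carrying human EP2 under a CMV promoter; the protocol text gives 20 µM as final concentration; 100% = response of wells given 1 µM PGE2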
EP2 antag = human EP2 receptor antagonists, primary screen, TR-FRET cAMP, C6 glioma cells; C6 glioma cells expressing human EP2; cells stimulated with saturating PGE2; inhibition, % at 25 µM; 260,000 compounds, 0.52% hits;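 active = percent inhibition above 40 after rounding to a whole number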;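 note: rat C6 glioma host cells with rolipram phosphodiesterase inhibitor present; the protocol text gives 20 µM as final concentration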
NR2E3 ag-1 = inhibitors of NR2E3-RetCOR corepressor binding, primary screen, NR2E3 agonist project, biochemical, TR-FRET, GST-NR2E3, biotin-RetCOR; Photoreceptor-specific nuclear receptor (Homo sapiens), Q9Y5X4; 1536-well; inhibition of corepressor binding, % at 4.78 µM; 320,000 compounds, 0.12% hits;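 active = percent inhibition above the cutoff of mean plus 3 SD of all tested compounds, set per screening campaign, cut at about 20% in these data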;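 note: 0% = DMSO wells and 100% = biotin wells as full block of FRET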
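Format: 1536-well format; test system: GST-NR2E3 and biotin-RetCOR proteins; read-out basis: percent inhibition of TR-FRET ratio; timing: 5 h incubation at 4 °C; detection: time-resolved FRET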
NR2E3 ag-2 = NR2E3 agonists in two-hybrid cells, primary screen, cell-based, luminescence, CHO-S, Gal4-NCOR/VP16-NR2E3; luciferase; AID 602229, 2012; inhibition of corepressor binding, % at 3.98 µM; 360,000 compounds, 0.35% hits;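 active = inhibition above the mean of all tested compounds plus 3 SD, cut at about 70% in these data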;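 note: 0% = DMSO with NR2E3 transfected cells and 100% = cells lacking NR2E3 construct; higher means lower luciferase signal from less NR2E3 corepressor binding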
Furin inh = human furin inhibitors, primary screen, biochemical, fluorescence intensity | P09958 | purified furin, fluorogenic substrate cleavage | inhibition, % at 20 µM or 30 µM | 220,000 compounds, 0.061% hits | AID 463115, 2010; in the data active = inhibition above about 25%
JMJD2C inh = inhibitors of GASC-1 histone demethylase, primary screen, biochemical, fluorescence, DELFIA europium | AID 2099, 2009 | GST-JMJD2C(1-420) H3K9me3 demethylation | Lysine-specific demethylase 4C (Homo sapiens), Q9H3R0 | inhibition, % at 2.35 µM | 330,000 compounds, 0.069% hits;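 active = more than half of a compound's replicate wells show inhibition beyond 50%, single wells judged on their own value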;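 note: signal counts dimethyl H3K9 product captured on neutravidin plate; 0% = median of DMSO wells and 100% = 0.3 times that DMSO median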
Target sequence (Q9H3R0 1-420 limits assumed): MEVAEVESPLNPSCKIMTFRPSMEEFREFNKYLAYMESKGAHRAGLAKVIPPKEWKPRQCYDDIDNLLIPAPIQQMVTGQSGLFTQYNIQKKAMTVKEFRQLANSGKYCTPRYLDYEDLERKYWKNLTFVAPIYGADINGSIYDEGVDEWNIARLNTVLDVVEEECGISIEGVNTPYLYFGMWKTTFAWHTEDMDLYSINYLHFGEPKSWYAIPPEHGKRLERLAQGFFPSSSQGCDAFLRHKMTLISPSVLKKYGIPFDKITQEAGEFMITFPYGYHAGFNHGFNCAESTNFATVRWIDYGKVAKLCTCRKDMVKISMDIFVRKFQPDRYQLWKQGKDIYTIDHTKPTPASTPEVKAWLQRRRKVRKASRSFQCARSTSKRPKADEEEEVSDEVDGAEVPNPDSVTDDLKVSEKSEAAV
Numbers without * were called inactive; · = not tested or not shown; ! = not confirmed by another sample. The list is not random: actives were taken first. Their share in the collection is about 1.3%.

SMILES	EP2 modulator	EP2 antag	NR2E3 ag-1	NR2E3 ag-2	Furin inh	JMJD2C inh
CC(=O)Nc1nonc1NC(C)=O	-6	7	3	-20	-12	-11
CCCn1c(N2CCN(Cc3ccccc3)CC2)nc2c1c(=O)[nH]c(=O)n2C	11	19	·	·	·	·
CN1CCN(c2ccc3nc(-c4ccc5nc(-c6ccc(O)cc6)[nH]c5c4)[nH]c3c2)CC1	28	49*	·	·	·	·
CC(=O)c1sc(C(=O)O)c(-c2ccco2)c1-c1ccco1	-36	43*	-12	-30	-12	-8
C=CCn1c(SCc2ccc(C(=O)O)cc2)nc2sc(C)c(C)c2c1=O	52	15	4	-29	-15	7
CCOC(=O)c1sc2ccccc2c1NC(=O)c1coc2ccccc2c1=O	21	5	0	-6	-19	5
CNc1nc2c(C)cccn2c(=O)c1C=NCc1ccccc1	61*	·	1	-24	-8	-24
CC(=O)c1sc(-c2ccccc2)cc1NS(=O)(=O)c1ccccc1	-21	81*	0	-7	1	11
CN(Cc1cc(C(C)(C)C)cc(Br)c1O)Cc1cc(C(C)(C)C)cc(Br)c1O	5	43*	·	·	·	·
CCc1[nH]n2c(=O)c3c(nc2c1-c1ccc(OC)cc1)CCC3	-103	6	·	·	·	·
COc1ccc(/C(O)=C2/C(=O)C(=O)N(CCCn3ccnc3)C2c2ccncc2)cc1F (stereo unspecified)	19	16	·	·	·	·
O=C(CN1C(=O)[C@@H]2CCCN2C(=O)c2ccccc21)NCc1ccccc1F	-15	7	·	·	·	·
CCN1CCCC1CN(Cc1ccccn1)Cc1cc2c(cc1OC)OCO2 (stereo unspecified)	-32	2	·	·	·	·
Cc1ccc(-c2cc(C(=O)Nc3cc(C)on3)c3ccccc3n2)cc1	14	15	-4	5	-15	9
CCN(CC)C(=O)CSc1nnc(-c2ccccc2)n1Cc1ccco1	-7	12	·	·	·	·
Cc1cc(-n2cnnn2)cc(C)c1S(=O)(=O)NCCOc1ccccc1	·	·	-1	-7	·	-12
N#CC(C#N)=C(Nc1ccc(F)cc1)SCc1cccc(Br)c1	-36	15	2	94*	-2	13
CC1(C)CC(=O)C(C(C2=C(O)CC(C)(C)CC2=O)c2ccc(Br)s2)C(=O)C1 (stereo unspecified)	-78	51*	2	-11	-17	-12
c1coc(C2OCC3(CO2)COC(c2ccco2)OC3)c1 (stereo unspecified)	33	54*	0	15	-26	-26
C=C(C)CN1CCN(Cc2ccc(OCC(=O)N3CCOCC3)cc2)CC1	30	2	·	·	·	·
Cc1ccc(C2=NN(CC(=O)N3CCCC3)C(=O)c3cc4ccccc4n3C2)cc1	30	·	·	·	·	·
O=C(NCc1c(Cl)cccc1Oc1ccccc1)c1ccccc1	63*	10	-2	-18	-17	3
CC1(C)CC(=O)C(C(c2cccc(O)c2O)C2C(=O)CC(C)(C)CC2=O)C(=O)C1	24	41*	·	·	·	·
CC(=O)n1c2ccccc2c2ccccc21	44	3	0	9	-22	-3
COc1ccc(NC(=S)NCc2ccc(S(N)(=O)=O)cc2)cc1OC	12	14	-1	4	-17	56*
SMILES	EP2 modulator	EP2 antag	NR2E3 ag-1	NR2E3 ag-2	Furin inh	JMJD2C inh
CC(Sc1cccc2cccc(C(=O)O)c12)C(=O)O (stereo unspecified)	13	13	6	5	-12	-5
O=C(/C(=C/O)N=Nc1ccc(Cl)cc1)c1ccncc1	-15	11	0	-32	-24	2
CC(C)n1c(=O)[nH]c2c(C(N)=O)nc(-c3ccc(F)cc3)nc21	28	12	·	·	·	·
CCC(=O)Nc1ccc(NC(=O)c2ccc([N+](=O)[O-])o2)cc1	-129	68*	·	·	·	·
COc1cc(O)c(C(=O)/C=C/c2ccc(OC)c(O)c2)c(OC)c1	-3	57*	·	·	·	·
CC(=O)OC(COCc1ccccc1)Cn1cnc2ccccc21 (stereo unspecified)	11	10	·	·	·	·
O=C1Nc2ccccc2C(=O)C1(Cl)Cc1ccccc1 (stereo unspecified)	-19	112*	-3	-15	-19	-19
CCCCNc1nc(NC)nc(Cl)c1SC	63*	5	-1	-34	-24	8
COc1ccccc1-c1nc(-c2ccc(C)nc2OC)no1	7	10	3	-91	4	-5
COC(=O)[C@H]1CN(C(=O)c2ccc(=O)[nH]n2)C[C@@H]1c1ccc(F)cc1	4	·	·	·	·	·
Cc1cc2ccccc2n2c(SCC(=O)c3ccc(F)cc3)nnc12	-13	6	·	·	·	·
Nc1nnc(-c2ccncc2)s1	20	11	0	-10	-8	13
C[C@]12CC[C@H](O)C[C@@H]1CC[C@H]1[C@H]2CC[C@]2(C)[C@@H]1CC[C@H]2c1cc(C(F)(F)F)n[nH]1	-19	55*	·	·	·	·
O=C(CSc1ncnc2sc3c(c12)CCCC3)OCc1ccccc1	62*	8	·	·	·	·
Cc1ccc(C(=O)NCc2n[nH]c(=S)n2C)cc1	10	13	·	·	·	·
Cc1nnc(C)n1/N=C/c1ccccc1	27	5	0	0	-16	1
O=C(Nc1ccccc1Oc1ccccc1)C1CCCC1	61*	7	4	10	8	6
CC(C)(C)c1c2c(c(C(C)(C)C)c3c1OCN(Cc1ccccc1)C3)OCN(Cc1ccccc1)C2	-32	80*	·	·	·	·
CCCCCc1nnc(NC(=O)C2CCCO2)s1 (stereo unspecified)	12	6	-1	-73	34*	-21
Cc1ccc(CNC(=O)c2ccc(N3CCC4(CC3)CC(c3cccc(Br)c3)=NO4)c([N+](=O)[O-])c2)cc1	·	·	3	8	·	6
c1cc(-c2sc(-c3ccncc3)c(-c3ccncc3)c2-c2ccncc2)ccn1	-12	41*!	-3	-30	-61	30
